Measured values reported in ChEMBL document CHEMBL4028867, “Design, Synthesis, and Characterization of N-Oxide-Containing Heterocycles with in Vivo Sterilizing Antitubercular Activity” (J Med Chem, 2017).
pIC50: −log10 of the molar value. Converted amounts (≈) assume the structure as drawn. The source made the active and inactive calls. The calls are words filed in the database; no cut-off is given here.

Tests used:
[1] = system: Mycobacterium tuberculosis; experiment: Up-regulation of ATP synthase sub-units genes in Mycobacterium tuberculosis H37Rv at 2 times MIC90 after 4 hrs by microarray analysis; type: functional
[2] = system: Mycobacterium tuberculosis; experiment: Antitubercular activity against replicating stage Mycobacterium tuberculosis H37Rv ATCC 27294 after 7 days by Resazurin microtiter assay; type: functional; settings: H37Rv ATCC 27294, 168 h
[3] = Chemical stability in PBS at pH 7.4 assessed as drug degradation after 10 hrs by HPLC-UV analysis; type: physicochemical; settings: read-out: Drug degradation
[4] = system: Mycobacterium tuberculosis; experiment: Growth inhibition of Mycobacterium tuberculosis H37Rv exposed to plasma from BALB/c mouse treated with 300 mg/kg, po administered through microemulsion vehicle as single oral dose per gavage after 0.3 hrs by Resazurin microtiter assay; type: functional; settings: read-out: GI
Method in brief: (§1)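 The microemulsion was 10% cholesterol, 10% phosphatidylcholine/sodium oleate/polyoxyl 40 hydrogenated castor oil (3:6:8) and 80% phosphate buffer pH 7.4. Plasma taken at 0.3, 1, 2 or 4 h was tested by REMA for % Mtb growth inhibition, and plasma level was estimated against the in-vitro REMA MIC.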

[5] = Fraction unbound in human plasma at 5 uM by LC-MS/MS analysis; type: ADME, cell-free
Mus musculus [6] = experiment: Hepatotoxicity in BALB/c mouse assessed as change in alanine aminotransferase level in plasma at 200 mg/kg, po qd administered via gavage after 10 days; type: toxicity, organism-based; settings: in vivo, 240 h
[7] = system: Mycobacterium tuberculosis; experiment: Growth inhibition of Mycobacterium tuberculosis H37Rv exposed to plasma from BALB/c mouse treated with 300 mg/kg, po administered through microemulsion vehicle as single oral dose per gavage after 1 hr by Resazurin microtiter assay; type: functional; settings: read-out: GI; method in brief: as §1
Mus musculus [8] = experiment: Nephrotoxicity in BALB/c mouse assessed as change in urea level in blood at 200 mg/kg, po qd administered via gavage after 10 days; type: toxicity, organism-based; settings: in vivo, 240 h
[9] = system: Mycobacterium tuberculosis; experiment: Antitubercular activity against dormant stage Mycobacterium tuberculosis H37Rv ATCC 27294 incubated for 10 days in anaerobic condition followed by incubation for 28 hrs in ambient gaseous condition measured after day 11 by two fold serial dilution assay; type: functional
Escherichia coli = experiment: Antimicrobial activity against Escherichia coli ATCC 25922 at 200 uM incubated for 16 hrs; type: functional
[10] = system: Mycobacterium tuberculosis; experiment: Downregulation of htrA gene in Mycobacterium tuberculosis H37Rv at 2 times MIC90 after 4 hrs by microarray analysis; type: functional
MRC5 = experiment: Cytotoxicity against human MRC5 cells assessed as reduction in cell viability after 24 hrs by fluorescence assay; type: cell-based; settings: MRC5, 24 h
Method in brief: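 MRC-5 human lung fibroblasts; cytotoxicity reported as IC50.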

Mus musculus [11] = experiment: Hepatotoxicity in BALB/c mouse assessed as change in aspartate aminotransferase level in plasma at 200 mg/kg, po qd administered via gavage after 10 days; type: toxicity, organism-based; settings: in vivo, 240 h
[12] = system: Mycobacterium tuberculosis; experiment: Downregulation of hspR gene in Mycobacterium tuberculosis H37Rv at 2 times MIC90 after 4 hrs by microarray analysis; type: functional
Mus musculus [13] = experiment: Toxicity in BALB/c mouse assessed as change in liver weight at 200 mg/kg, po qd administered via gavage after 10 days; type: organism-based; settings: in vivo, 240 h
Method in brief: (§2)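 Mice given one daily oral gavage dose of 200 mg/kg body weight for 10 days with daily behavioural monitoring (hippocratic screening); heart, lung, spleen, kidney and liver weights compared with controls by ANOVA and Dunnett's test, p < 0.05.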

Mus musculus [14] = experiment: Toxicity in BALB/c mouse assessed as change in kidney weight at 200 mg/kg, po qd administered via gavage after 10 days; type: organism-based; settings: in vivo, 240 h; method in brief: as §2
[15] = Apparent permeability from basolateral to apical side in human Caco2 cells by LC-MS/MS analysis; type: ADME, cell-based; settings: caco-2
Method in brief: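 Caco-2 monolayer permeability measured in both directions (apical-to-basolateral and basolateral-to-apical); result given as apparent permeability coefficient Papp in cm/s.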

[16] = system: Mycobacterium tuberculosis; experiment: Antitubercular activity against Mycobacterium tuberculosis H37Rv ATCC 27294 in presence of 10% fetal bovine serum; type: functional
Cytochrome P450 2B6 = biological target: T1, Cytochrome P450 2B6 (Homo sapiens, UniProt P20813); experiment: Inhibition of CYP2B6 in human liver microsomes in presence of NADPH by LC-MS/MS analysis; type: ADME
T1 sequence (P20813 whole entry): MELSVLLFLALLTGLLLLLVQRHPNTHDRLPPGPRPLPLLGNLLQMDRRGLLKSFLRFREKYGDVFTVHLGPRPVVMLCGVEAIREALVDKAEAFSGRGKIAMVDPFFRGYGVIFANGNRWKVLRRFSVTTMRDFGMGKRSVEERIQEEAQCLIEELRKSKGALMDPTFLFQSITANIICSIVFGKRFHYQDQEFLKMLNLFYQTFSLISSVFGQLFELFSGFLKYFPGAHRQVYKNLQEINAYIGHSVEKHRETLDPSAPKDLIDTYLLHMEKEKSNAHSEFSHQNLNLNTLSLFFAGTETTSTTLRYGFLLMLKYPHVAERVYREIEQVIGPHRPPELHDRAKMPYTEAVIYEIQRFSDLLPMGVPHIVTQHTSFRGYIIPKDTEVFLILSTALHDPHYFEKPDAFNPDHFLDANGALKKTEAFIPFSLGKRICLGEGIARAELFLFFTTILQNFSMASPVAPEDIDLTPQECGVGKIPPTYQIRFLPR

[17] = system: Mycobacterium tuberculosis; experiment: Down-regulation of HSP gene in Mycobacterium tuberculosis H37Rv at 2 times MIC90 after 4 hrs by microarray analysis; type: functional
Mus musculus [18] = experiment: Nephrotoxicity in BALB/c mouse assessed as change in kidney morphology at 200 mg/kg, po qd administered via gavage after 10 days by hematoxylin and eosin staining based analysis; type: toxicity, organism-based; settings: in vivo, 240 h
Method in brief: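 BALB/c mice dosed orally by gavage once daily at 200 mg/kg; liver and kidney sections stained with H&E and examined for tissue morphology.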

Cytochrome P450 3A4 = Cytochrome P450 3A4 (Homo sapiens, UniProt P08684); experiment: Inhibition of CYP3A4 in human liver microsomes in presence of NADPH by LC-MS/MS analysis; type: ADME
[19] = system: Mycobacterium tuberculosis; experiment: Up-regulation of […] gene EF-G in Mycobacterium tuberculosis H37Rv at 2 times MIC90 after 4 hrs by microarray analysis; type: functional
Mus musculus [20] = experiment: Toxicity in BALB/c mouse assessed as change in heart weight at 200 mg/kg, po qd administered via gavage after 10 days; type: organism-based; settings: in vivo, 240 h; method in brief: as §2
[21] = system: Mycobacterium tuberculosis; experiment: Antitubercular activity against Mycobacterium tuberculosis H37Rv ATCC 27294 under normal pH 6.8 condition; type: functional
[22] = system: Mycobacterium tuberculosis; experiment: Growth inhibition of Mycobacterium tuberculosis H37Rv exposed to plasma from BALB/c mouse treated with 300 mg/kg, po administered through microemulsion vehicle as single oral dose per gavage after 4 hrs by Resazurin microtiter assay; type: functional; settings: read-out: GI; method in brief: as §1

Chain of Cytochrome P450 3A4 (P08684 whole entry): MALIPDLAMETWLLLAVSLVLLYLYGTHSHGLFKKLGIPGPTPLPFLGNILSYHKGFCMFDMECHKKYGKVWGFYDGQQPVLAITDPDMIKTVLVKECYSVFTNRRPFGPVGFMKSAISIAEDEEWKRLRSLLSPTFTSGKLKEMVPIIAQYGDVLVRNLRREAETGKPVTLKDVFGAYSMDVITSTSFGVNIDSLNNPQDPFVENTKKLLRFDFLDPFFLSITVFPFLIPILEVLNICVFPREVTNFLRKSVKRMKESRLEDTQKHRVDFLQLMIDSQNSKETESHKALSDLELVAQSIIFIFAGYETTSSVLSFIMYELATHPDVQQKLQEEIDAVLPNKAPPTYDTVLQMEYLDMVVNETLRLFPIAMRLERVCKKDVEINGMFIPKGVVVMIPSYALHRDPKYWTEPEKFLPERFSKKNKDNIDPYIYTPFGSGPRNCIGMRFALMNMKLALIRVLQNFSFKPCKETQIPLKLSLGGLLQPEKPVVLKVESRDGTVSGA

O=C(N/N=C/c1ccc2no[n+]([O-])c2c1)c1ccncc1
Activity [1]: Active | MIC90 [2]: 1.1 to 5.84 µM (≈ 0.312 to 1.65 µg/mL) | degraded at 10 h [3]: 20% | inhibition in vivo at 300 mg/kg [4]: 65.7% | fraction unbound at 5 µM [5]: 0.465 | Activity (Mus musculus [6]): Non-Toxic | inhibition in vivo at 300 mg/kg [7]: 79% | Activity (Mus musculus [8]): Toxic | MIC90 [9]: 6.62 µM (≈ 1.88 µg/mL) | Activity (Escherichia coli): inactive | Activity [10]: Active | pIC50 (MRC5): 3.28 | Activity (Mus musculus [11]): Non-Toxic | Activity [12]: Active | Activity (Mus musculus [13]): Non-Toxic | Activity (Mus musculus [14]): Non-Toxic | Papp [15]: 3.9 ×10⁻⁶ cm/s | MIC90 [16]: 11.8 µM | pIC50 (Cytochrome P450 2B6): < 4.70 | Activity [17]: Active | Activity (Mus musculus [18]): Non-Toxic | pIC50 (Cytochrome P450 3A4): < 4.70 | Activity [19]: Active | Activity (Mus musculus [20]): Non-Toxic | MIC90 [21]: 5.47 µM (≈ 1.55 µg/mL) | inhibition in vivo at 300 mg/kg [22]: 51.3%
